# Measured values published in ChEMBL document CHEMBL5247621, “From dopamine 4 to sigma 1: Synthesis, SAR and biological characterization of a piperidine scaffold of σ1 modulators” (Eur J Med Chem, 2022).
# System: not listed separately
# Assay: Tmax in mouse plasma at 5 mg/kg, ip measured after 24 hrs
# Format: ADME, organism-based
# Conditions: in vivo
# In short: (§1)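 Discrete mouse study, single intraperitoneal dose of 5 mg/kg in 10% DMSO/10% Cremophor EL/30% PEG400/50% water. Plasma and brain concentrations followed over 24 h. Parameters estimated by non-compartmental analysis.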
row,SMILES,Tmax
1,Fc1ccc(COC2CCN(Cc3ccc4[nH]cnc4c3)CC2)cc1F,0.28 h

# Target: T1, Sigma non-opioid intracellular receptor 1 (Homo sapiens, UniProt Q99720)
# T1 sequence (Q99720 whole entry): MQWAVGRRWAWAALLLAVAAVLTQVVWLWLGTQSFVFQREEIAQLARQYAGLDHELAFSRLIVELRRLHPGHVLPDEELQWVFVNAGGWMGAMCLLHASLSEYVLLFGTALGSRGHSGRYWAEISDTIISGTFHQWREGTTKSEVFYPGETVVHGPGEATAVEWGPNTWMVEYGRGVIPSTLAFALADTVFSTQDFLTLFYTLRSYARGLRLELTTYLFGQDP
# Assay: Binding affinity to sigma 1 receptor in human Jurkat cells
# Format: cell-based
# Conditions: not given
row,SMILES,Ki
1,Fc1ccc(COC2CCN(Cc3ccc4[nH]cnc4c3)CC2)cc1F,0.012 µM

# System: not listed separately
# Assay: AUC(infinity) in mouse plasma at 5 mg/kg, ip measured after 24 hrs
# Format: ADME, organism-based
# Set-up: dose 5 mg/kg, time 24 hrs, route ip
# Conditions: in vivo
# In short: as §1
row,SMILES,AUC
1,Fc1ccc(COC2CCN(Cc3ccc4[nH]cnc4c3)CC2)cc1F,952 ng·h/mL

# System: not listed separately
# Assay: Mean residence time in mouse brain at 5 mg/kg, ip measured after 24 hrs
# Format: ADME, organism-based
# Conditions: in vivo
# In short: as §1
row,SMILES,MRT
1,Fc1ccc(COC2CCN(Cc3ccc4[nH]cnc4c3)CC2)cc1F,8.43 h

# Target: D(3) dopamine receptor (Homo sapiens, UniProt P35462)
# Sequence (P35462 whole entry): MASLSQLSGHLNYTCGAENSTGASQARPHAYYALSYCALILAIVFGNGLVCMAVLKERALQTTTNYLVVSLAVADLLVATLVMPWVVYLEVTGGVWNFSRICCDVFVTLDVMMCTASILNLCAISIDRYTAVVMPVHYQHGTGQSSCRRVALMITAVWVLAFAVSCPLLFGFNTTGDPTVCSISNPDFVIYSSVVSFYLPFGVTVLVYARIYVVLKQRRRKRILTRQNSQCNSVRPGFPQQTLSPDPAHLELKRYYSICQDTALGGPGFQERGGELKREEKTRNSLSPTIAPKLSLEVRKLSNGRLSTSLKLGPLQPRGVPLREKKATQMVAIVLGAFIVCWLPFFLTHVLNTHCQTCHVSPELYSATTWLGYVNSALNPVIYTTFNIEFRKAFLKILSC
# Assay: Displacement of [3H]N-methylspiperone from D3 receptor in HEK293 cell membrane assessed as inhibition constant
# Format: cell membranes
# Conditions: not given
# In short: (§2)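 Competitive radioligand binding in membranes harvested from HEK293 cells, with one radioligand per target: [3H]N-methylspiperone for D2, D3 and D4; [3H]SCH23390 for D1 and D5; [3H]pentazocine for σ1; [3H]DTG for σ2. Ki derived from inhibition of binding, each run in triplicate.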
row,SMILES,Ki
1,Fc1ccc(CN2CCCC3(CCN(Cc4cc5ccc(Cl)cc5[nH]4)C3)C2)cc1F (stereo not drawn),0.345 µM
2,Fc1ccc(CN2CCCC23CCN(Cc2cc4ccc(Cl)cc4[nH]2)C3)cc1F (stereo not drawn),0.118 µM
3,Cc1cc(NC(=O)CN2CCC3(CCCN3Cc3ccc(F)c(F)c3)C2)ccc1F (stereo not drawn),0.512 µM

# System: not listed separately
# Assay: Cmax in mouse brain at 5 mg/kg, ip measured after 24 hrs
# Format: ADME, organism-based
# Set-up: time 24 hrs, dose 5 mg/kg, route ip
# Conditions: not given
# In short: as §1
row,SMILES,Cmax
1,Fc1ccc(COC2CCN(Cc3ccc4[nH]cnc4c3)CC2)cc1F,860 ng/mL

# Target: D(1A) dopamine receptor (Homo sapiens, UniProt P21728)
# Sequence (P21728 whole entry): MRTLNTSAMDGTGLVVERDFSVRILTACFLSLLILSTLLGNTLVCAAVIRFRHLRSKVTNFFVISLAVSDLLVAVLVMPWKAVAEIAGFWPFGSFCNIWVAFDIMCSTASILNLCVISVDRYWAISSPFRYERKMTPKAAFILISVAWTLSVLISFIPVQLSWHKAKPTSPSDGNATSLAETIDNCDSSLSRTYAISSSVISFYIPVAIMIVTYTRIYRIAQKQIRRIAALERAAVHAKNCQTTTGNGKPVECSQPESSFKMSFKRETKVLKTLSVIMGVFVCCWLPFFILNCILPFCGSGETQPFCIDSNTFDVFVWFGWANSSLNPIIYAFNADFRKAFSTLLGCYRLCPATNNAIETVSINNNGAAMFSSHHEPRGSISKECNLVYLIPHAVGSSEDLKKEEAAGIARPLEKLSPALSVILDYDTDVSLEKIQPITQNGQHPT
# Assay: Displacement of [3H]SCH23390 from D1 receptor in HEK293 cell membrane assessed as inhibition constant
# Format: cell membranes
# Conditions: not given
# In short: as §2
row,SMILES,Ki
1,Cc1ccccc1CO[C@H]1CCCN(Cc2ccc3c(cnn3C)c2)C1,> 10 µM
2,FC(F)(F)c1cccc(COC2CCN(Cc3ccc4[nH]cnc4c3)CC2)c1,> 10 µM
3,Fc1ccc(COC2CCN(Cc3ccc4[nH]cnc4c3)CC2)cc1F,> 10 µM

# The next lines start with the values.
row,Ki,SMILES
1,1.53 µM,Fc1ccc(CN2CCCC3(CCN(Cc4cc5ccc(Cl)cc5[nH]4)C3)C2)cc1F (stereo not drawn)
2,> 10 µM,Cc1c(Cl)cccc1NC(=O)CN1CCC2(CCCN2Cc2ccc(F)c(F)c2)C1 (stereo not drawn)
3,2.37 µM,Fc1ccc(CN2CCCC23CCN(Cc2cc4ccc(Cl)cc4[nH]2)C3)cc1F (stereo not drawn)
4,> 10 µM,Cc1cc(NC(=O)CN2CCC3(CCCN3Cc3ccc(F)c(F)c3)C2)ccc1F (stereo not drawn)
5,> 10 µM,Fc1ccc(CN2CCCC23CCN(Cc2cn4ccccc4n2)C3)cc1F (stereo not drawn)

# System: not listed separately
# Assay: Half life in mouse brain at 5 mg/kg, ip measured after 24 hrs
# Format: ADME, organism-based
# Conditions: in vivo
# In short: as §1
row,SMILES,t1/2
1,Fc1ccc(COC2CCN(Cc3ccc4[nH]cnc4c3)CC2)cc1F,9.11 h

# Target: D(2) dopamine receptor (Homo sapiens, UniProt P14416)
# Sequence (P14416 whole entry): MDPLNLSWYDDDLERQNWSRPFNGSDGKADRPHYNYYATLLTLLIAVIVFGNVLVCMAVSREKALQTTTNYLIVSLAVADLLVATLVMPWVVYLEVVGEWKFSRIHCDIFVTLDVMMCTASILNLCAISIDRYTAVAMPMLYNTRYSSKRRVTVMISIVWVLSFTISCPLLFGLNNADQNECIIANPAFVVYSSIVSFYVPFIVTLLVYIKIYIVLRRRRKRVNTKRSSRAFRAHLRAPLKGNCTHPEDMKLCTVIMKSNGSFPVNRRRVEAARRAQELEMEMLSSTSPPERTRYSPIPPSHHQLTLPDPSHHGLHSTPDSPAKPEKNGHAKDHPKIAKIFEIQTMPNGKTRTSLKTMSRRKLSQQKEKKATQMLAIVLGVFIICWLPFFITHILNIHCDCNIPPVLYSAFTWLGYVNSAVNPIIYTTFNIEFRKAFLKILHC
# Assay: Displacement of [3H]N-methylspiperone from D2 receptor in HEK293 cell membrane assessed as inhibition constant
# Format: cell membranes
# Conditions: not given
# In short: as §2
row,SMILES,Ki
1,Fc1ccc(CN2CCCC3(CCN(Cc4cc5ccc(Cl)cc5[nH]4)C3)C2)cc1F (stereo not drawn),> 10 µM
2,Fc1ccc(CN2CCCC23CCN(Cc2cc4ccc(Cl)cc4[nH]2)C3)cc1F (stereo not drawn),> 10 µM

# Target: T1, Sigma non-opioid intracellular receptor 1
# Assay: Displacement of [3H] Pentazocine from sigma 1 receptor in HEK293 cell membrane
# Format: cell membranes
# Conditions: read-out: Ki
row,SMILES,Ki
1,Cc1ccccc1CO[C@H]1CCCN(Cc2ccc3c(cnn3C)c2)C1,0.037 µM
2,Fc1ccc(COC2CCN(Cc3ccc4[nH]cnc4c3)CC2)cc1F,0.0083 µM

# Further lines, results first:
row,Ki,SMILES
1,0.0071 µM,Fc1ccc(CN2CCCC3(CCN(Cc4cc5ccc(Cl)cc5[nH]4)C3)C2)cc1F (stereo not drawn)
2,0.014 µM,Cc1c(Cl)cccc1NC(=O)CN1CCC2(CCCN2Cc2ccc(F)c(F)c2)C1 (stereo not drawn)
3,0.0055 µM,Fc1ccc(CN2CCCC23CCN(Cc2cc4ccc(Cl)cc4[nH]2)C3)cc1F (stereo not drawn)
4,0.016 µM,Cc1cc(NC(=O)CN2CCC3(CCCN3Cc3ccc(F)c(F)c3)C2)ccc1F (stereo not drawn)
5,0.0036 µM,Fc1ccc(CN2CCCC23CCN(Cc2cn4ccccc4n2)C3)cc1F (stereo not drawn)

# Same assay, conditions: read-out: pKi (converted)
row,SMILES,Ki
1,Fc1ccc(CN2CCCC23CCN(Cc2cc4ccc(Cl)cc4[nH]2)C3)cc1F (stereo not drawn),0.00537 µM

# Target: D(1B) dopamine receptor (Homo sapiens, UniProt P21918)
# Sequence (P21918 whole entry): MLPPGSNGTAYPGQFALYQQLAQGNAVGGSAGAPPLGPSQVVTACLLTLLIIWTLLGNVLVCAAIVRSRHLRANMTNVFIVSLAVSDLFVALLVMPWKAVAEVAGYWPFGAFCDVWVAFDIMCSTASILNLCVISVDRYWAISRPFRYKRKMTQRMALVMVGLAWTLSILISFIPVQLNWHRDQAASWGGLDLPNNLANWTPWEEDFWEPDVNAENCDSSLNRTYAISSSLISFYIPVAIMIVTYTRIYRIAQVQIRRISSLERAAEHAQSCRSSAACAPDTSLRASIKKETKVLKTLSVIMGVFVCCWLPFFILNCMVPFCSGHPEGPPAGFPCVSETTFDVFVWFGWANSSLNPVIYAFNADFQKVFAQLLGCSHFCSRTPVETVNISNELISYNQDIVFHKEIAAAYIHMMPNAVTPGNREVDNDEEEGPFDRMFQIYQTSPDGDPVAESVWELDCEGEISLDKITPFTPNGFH
# Assay: Displacement of [3H]SCH23390 from D5 receptor in HEK293 cell membrane assessed as inhibition constant
# Format: cell membranes
# Conditions: not given
# In short: as §2
row,SMILES,Ki
1,FC(F)(F)c1cccc(COC2CCN(Cc3ccc4[nH]cnc4c3)CC2)c1,> 10 µM
2,Fc1ccc(COC2CCN(Cc3ccc4[nH]cnc4c3)CC2)cc1F,> 10 µM

# Further lines, results first:
row,Ki,SMILES
1,> 10 µM,Fc1ccc(CN2CCCC3(CCN(Cc4cc5ccc(Cl)cc5[nH]4)C3)C2)cc1F (stereo not drawn)
2,> 10 µM,Fc1ccc(CN2CCCC23CCN(Cc2cc4ccc(Cl)cc4[nH]2)C3)cc1F (stereo not drawn)
3,> 10 µM,Cc1cc(NC(=O)CN2CCC3(CCCN3Cc3ccc(F)c(F)c3)C2)ccc1F (stereo not drawn)

# Target: T2, D(4) dopamine receptor (Homo sapiens) (UniProt P21917)
# T2 sequence (whole entry): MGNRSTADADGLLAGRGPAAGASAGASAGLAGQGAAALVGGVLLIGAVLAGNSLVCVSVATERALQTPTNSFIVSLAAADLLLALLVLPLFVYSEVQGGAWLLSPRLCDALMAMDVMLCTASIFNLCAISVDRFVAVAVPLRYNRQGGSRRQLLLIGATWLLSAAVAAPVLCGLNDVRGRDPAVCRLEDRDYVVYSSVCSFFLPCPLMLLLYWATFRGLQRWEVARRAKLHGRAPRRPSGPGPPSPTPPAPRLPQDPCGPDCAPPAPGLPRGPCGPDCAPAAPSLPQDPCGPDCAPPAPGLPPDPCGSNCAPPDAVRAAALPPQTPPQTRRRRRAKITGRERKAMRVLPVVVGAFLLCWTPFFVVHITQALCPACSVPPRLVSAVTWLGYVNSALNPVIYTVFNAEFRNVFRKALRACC
# Assay: Displacement of [3H]N-methylspiperone from D4 receptor in HEK293 cell membrane assessed as inhibition constant at 10 uM relative to control
# Format: cell membranes
# Set-up: scale not given: the % may be the effect or the level left
# Conditions: not given
row,SMILES,Activity
1,Cc1ccccc1CO[C@H]1CCCN(Cc2ccc3c(cnn3C)c2)C1,65%
2,Fc1ccc(CN2CCCC3(CCN(Cc4cc5ccc(Cl)cc5[nH]4)C3)C2)cc1F (stereo not drawn),39%
3,Cc1cc(NC(=O)CN2CCC3(CCCN3Cc3ccc(F)c(F)c3)C2)ccc1F (stereo not drawn),14%
4,Fc1ccc(CN2CCCC23CCN(Cc2cn4ccccc4n2)C3)cc1F (stereo not drawn),-0.7%

# System: not listed separately
# Assay: Plasma protein binding in mouse assessed as unbound fraction
# Format: ADME
# Conditions: not given
# In short: (§3)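 Plasma protein binding by equilibrium dialysis in human or mouse plasma, reported as fraction unbound (fu).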
row,SMILES,Fu
1,Cc1ccccc1CO[C@H]1CCCN(Cc2ccc3c(cnn3C)c2)C1,8.8%
2,Fc1ccc(CN2CCCC23CCN(Cc2cn4ccccc4n2)C3)cc1F (stereo not drawn),30.2%

# Target: T3, D(4) dopamine receptor (Homo sapiens, UniProt P21917)
# T3 sequence (P21917 whole entry): T2 sequence (whole entry)
# Assay: Displacement of [3H]N-methylspiperone from D4 receptor in HEK293 cell membrane
# Format: cell membranes
# Conditions: read-out: Ki
row,SMILES,Ki
1,Cc1c(Cl)cccc1NC(=O)CN1CCC2(CCCN2Cc2ccc(F)c(F)c2)C1 (stereo not drawn),1.7 µM
2,Fc1ccc(CN2CCCC23CCN(Cc2cc4ccc(Cl)cc4[nH]2)C3)cc1F (stereo not drawn),0.268 µM

# System: not listed separately
# Assay: Plasma protein binding in human assessed as unbound fraction
# Format: ADME, cell-free
# Conditions: not given
# In short: as §3
row,SMILES,Fu
1,Cc1ccccc1CO[C@H]1CCCN(Cc2ccc3c(cnn3C)c2)C1,4.3%
2,Fc1ccc(CN2CCCC23CCN(Cc2cn4ccccc4n2)C3)cc1F (stereo not drawn),2.7%

# System: not listed separately
# Assay: AUC(infinity) in mouse brain at 5 mg/kg, ip measured after 24 hrs
# Format: ADME, organism-based
# Set-up: dose 5 mg/kg, time 24 hrs, route ip
# Conditions: not given
# In short: as §1
row,SMILES,AUC(0-inf)
1,Fc1ccc(COC2CCN(Cc3ccc4[nH]cnc4c3)CC2)cc1F,4560 ng·h/mL

# System: not listed separately
# Assay: Half life in mouse plasma at 5 mg/kg, ip measured after 24 hrs
# Format: ADME, organism-based
# Conditions: in vivo
# In short: as §1
row,SMILES,t1/2
1,Fc1ccc(COC2CCN(Cc3ccc4[nH]cnc4c3)CC2)cc1F,2.14 h

# System: not listed separately
# Assay: Ratio of free drug concentration in mouse brain to plasma at 5 mg/kg, ip measured after 1 hr
# Format: ADME, organism-based
# Conditions: not given
# In short: (§4)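 Mice received 5 mg/kg IP in 10% DMSO/10% Cremophor EL/30% PEG400/50% water. Kp,uu is free brain over free plasma concentration at 1 h and 5 h. Free levels are corrected with unbound fractions measured in mouse plasma protein binding and in mouse brain homogenate binding.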
row,SMILES,"K(p,uu,brain)"
1,Fc1ccc(COC2CCN(Cc3ccc4[nH]cnc4c3)CC2)cc1F,1.59

# System: not listed separately
# Assay: Ratio of total drug concentration in mouse brain to plasma at 5 mg/kg, ip measured after 1 hr
# Format: ADME, organism-based
# Conditions: not given
# In short: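 Mice received 5 mg/kg IP in 10% DMSO/10% Cremophor EL/30% PEG400/50% water. Kp is total brain concentration divided by total plasma concentration, taken at 1 h and 5 h post-dose.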
row,SMILES,Kp
1,Fc1ccc(COC2CCN(Cc3ccc4[nH]cnc4c3)CC2)cc1F,2.78

# System: not listed separately
# Assay: Ratio of free drug concentration in mouse brain to plasma at 5 mg/kg, ip measured after 5 hrs
# Format: ADME, organism-based
# Conditions: read-out: K(p,uu,brain)
# In short: as §4
row,SMILES,Kp uu at 5 h
1,Fc1ccc(COC2CCN(Cc3ccc4[nH]cnc4c3)CC2)cc1F,6.44

# Target: Sigma intracellular receptor 2 (Homo sapiens, UniProt Q5BJF2)
# Sequence (Q5BJF2 whole entry): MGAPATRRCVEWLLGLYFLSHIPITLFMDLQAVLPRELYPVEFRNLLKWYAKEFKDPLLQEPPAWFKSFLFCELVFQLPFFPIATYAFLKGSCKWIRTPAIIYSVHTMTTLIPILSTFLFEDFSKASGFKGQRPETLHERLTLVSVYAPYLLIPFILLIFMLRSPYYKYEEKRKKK
# Assay: Displacement of [3H]DTG from sigma-2 receptor in HEK293 cell membrane assessed as inhibition constant
# Format: cell membranes
# Conditions: not given
# In short: as §2
row,SMILES,Ki
1,Cc1ccccc1CO[C@H]1CCCN(Cc2ccc3c(cnn3C)c2)C1,0.239 µM
2,FC(F)(F)c1cccc(COC2CCN(Cc3ccc4[nH]cnc4c3)CC2)c1,0.073 µM
3,Fc1ccc(COC2CCN(Cc3ccc4[nH]cnc4c3)CC2)cc1F,0.166 µM

# Now from value to compound:
row,Ki,SMILES
1,0.03 µM,Fc1ccc(CN2CCCC3(CCN(Cc4cc5ccc(Cl)cc5[nH]4)C3)C2)cc1F (stereo not drawn)
2,0.043 µM,Cc1c(Cl)cccc1NC(=O)CN1CCC2(CCCN2Cc2ccc(F)c(F)c2)C1 (stereo not drawn)
3,0.023 µM,Fc1ccc(CN2CCCC23CCN(Cc2cc4ccc(Cl)cc4[nH]2)C3)cc1F (stereo not drawn)
4,0.047 µM,Cc1cc(NC(=O)CN2CCC3(CCCN3Cc3ccc(F)c(F)c3)C2)ccc1F (stereo not drawn)
5,0.023 µM,Fc1ccc(CN2CCCC23CCN(Cc2cn4ccccc4n2)C3)cc1F (stereo not drawn)

# System: not listed separately
# Assay: Mean residence time in mouse plasma at 5 mg/kg, ip measured after 24 hrs
# Format: ADME, organism-based
# Conditions: in vivo
# In short: as §1
row,SMILES,MRT
1,Fc1ccc(COC2CCN(Cc3ccc4[nH]cnc4c3)CC2)cc1F,2.12 h

# System: not listed separately
# Assay: Cmax in mouse plasma at 5 mg/kg, ip measured after 24 hrs
# Format: ADME, organism-based
# Set-up: dose 5 mg/kg, time 24 hrs, route ip
# Conditions: in vivo
# In short: as §1
row,SMILES,Cmax
1,Fc1ccc(COC2CCN(Cc3ccc4[nH]cnc4c3)CC2)cc1F,527 ng/mL

# System: not listed separately
# Assay: Tmax in mouse brain at 5 mg/kg, ip measured after 24 hrs
# Format: ADME, organism-based
# Conditions: in vivo
# In short: as §1
row,SMILES,Tmax
1,Fc1ccc(COC2CCN(Cc3ccc4[nH]cnc4c3)CC2)cc1F,0.56 h
